Measurements: ChEMBL document CHEMBL1147882, “In vitro efficiency of new acridyl derivatives against Plasmodium falciparum” (Bioorg Med Chem, 2007)

Each compound was assayed on Plasmodium falciparum (assay: Antimalarial activity against chloroquine-sensitive Plasmodium falciparum 3D7 by hypoxanthine uptake).
Assay type: functional, organism-based
Method in brief: (§1)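 Synchronous parasites diluted in A-positive human erythrocytes with RPMI 1640 + 10% human serum, 25 mM HEPES, 25 mM NaHCO₃, to 0.2 parasitemia and 1.5 hematocrit. Added to wells predosed with drug, 0.06 to 200 µM in triplicate. 1 µCi [³H]hypoxanthine per well, 42 h at 37 °C. Incorporated radioactivity counted by scintillation. IC50 from non-linear regression of log-dose/response versus drug-free controls.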
COc1ccc2nc3cc(Cl)ccc3c(NCCCCCCNC(=O)CCNC(=O)CCNC(=O)C(N)CCCNC(=N)N)c2c1 (configuration not stated) was tested, and the IC50 was 3320 nM.
N=C(N)NCCCC(N)C(=O)NCC(=O)NCCCCCCNC(=O)c1c2ccccc2nc2ccccc12 (configuration not stated) was tested, and the IC50 was 42000 nM.
For COc1ccc2nc3cc(Cl)ccc3c(NCCCCCCNC(=O)CCCNC(=O)CNC(=O)C(N)CCCNC(=N)N)c2c1 (configuration not stated), the IC50 was 840 nM.
With COc1ccc2nc3cc(Cl)ccc3c(NCCCCCCNC(=O)CCCNC(=O)CN)c2c1 the IC50 was 890 nM.
COc1ccc2nc3cc(Cl)ccc3c(NCCCCCCNC(=O)CCCN)c2c1 showed an IC50 of 190 nM.
For COc1ccc2nc3cc(Cl)ccc3c(NCCCCCCN)c2c1, the IC50 was 130 nM.
With N=C(N)NCCCC(N)C(=O)NCC(=O)NCCCCCCCC(=O)Nc1c2ccccc2nc2ccccc12 (configuration not stated) the IC50 was 27100 nM.
With COc1ccc2nc3cc(Cl)ccc3c(NCCCCCCNC(=O)CCN)c2c1 the IC50 was 910 nM.

These compounds were tested on Plasmodium falciparum (assay: Antimalarial activity against chloroquine-resistant Plasmodium falciparum W2 by hypoxanthine uptake).
Assay type: functional, organism-based
Method in brief: as §1
Work on COc1ccc2nc3cc(Cl)ccc3c(NCCCCCCNC(=O)CCNC(=O)CCNC(=O)C(N)CCCNC(=N)N)c2c1 (configuration not stated) yielded an IC50 of 940 nM.
For N=C(N)NCCCC(N)C(=O)NCC(=O)NCCCCCCNC(=O)c1c2ccccc2nc2ccccc12 (configuration not stated), the IC50 was 43600 nM.
For COc1ccc2nc3cc(Cl)ccc3c(NCCCCCCNC(=O)CCCNC(=O)CNC(=O)C(N)CCCNC(=N)N)c2c1 (configuration not stated), the IC50 was 820 nM.
COc1ccc2nc3cc(Cl)ccc3c(NCCCCCCNC(=O)CCCNC(=O)CN)c2c1 showed an IC50 of 830 nM.
With COc1ccc2nc3cc(Cl)ccc3c(NCCCCCCNC(=O)CCCN)c2c1 the IC50 was 570 nM.
COc1ccc2nc3cc(Cl)ccc3c(NCCCCCCN)c2c1 gave an IC50 of 180 nM.
N=C(N)NCCCC(N)C(=O)NCC(=O)NCCCCCCCC(=O)Nc1c2ccccc2nc2ccccc12 (configuration not stated) gave an IC50 of 30500 nM.
Compound COc1ccc2nc3cc(Cl)ccc3c(NCCCCCCNC(=O)CCN)c2c1 has an IC50 of 1250 nM.

Each compound was assayed on Plasmodium falciparum (assay: Antimalarial activity against chloroquine-resistant Plasmodium falciparum FCR3 by hypoxanthine uptake).
Assay type: functional, organism-based
Method in brief: as §1
With COc1ccc2nc3cc(Cl)ccc3c(NCCCCCCNC(=O)CCNC(=O)CCNC(=O)C(N)CCCNC(=N)N)c2c1 (configuration not stated) the IC50 was 860 nM.
N=C(N)NCCCC(N)C(=O)NCC(=O)NCCCCCCNC(=O)c1c2ccccc2nc2ccccc12 (configuration not stated) showed an IC50 of 42500 nM.
Compound COc1ccc2nc3cc(Cl)ccc3c(NCCCCCCNC(=O)CCCNC(=O)CNC(=O)C(N)CCCNC(=N)N)c2c1 (configuration not stated) has an IC50 of 670 nM.
COc1ccc2nc3cc(Cl)ccc3c(NCCCCCCNC(=O)CCCNC(=O)CN)c2c1 showed an IC50 of 810 nM.
COc1ccc2nc3cc(Cl)ccc3c(NCCCCCCNC(=O)CCCN)c2c1 showed an IC50 of 540 nM.
For COc1ccc2nc3cc(Cl)ccc3c(NCCCCCCN)c2c1, the IC50 was 200 nM.
Work on N=C(N)NCCCC(N)C(=O)NCC(=O)NCCCCCCCC(=O)Nc1c2ccccc2nc2ccccc12 (configuration not stated) yielded an IC50 of 27200 nM.
COc1ccc2nc3cc(Cl)ccc3c(NCCCCCCNC(=O)CCN)c2c1 showed an IC50 of 1250 nM.

Each compound was assayed on Plasmodium falciparum (assay: Antimalarial activity against chloroquine-resistant Plasmodium falciparum Bre1 by hypoxanthine uptake).
Assay type: functional, organism-based
Method in brief: as §1
Work on COc1ccc2nc3cc(Cl)ccc3c(NCCCCCCNC(=O)CCNC(=O)CCNC(=O)C(N)CCCNC(=N)N)c2c1 (configuration not stated) yielded an IC50 of 860 nM.
Compound N=C(N)NCCCC(N)C(=O)NCC(=O)NCCCCCCNC(=O)c1c2ccccc2nc2ccccc12 (configuration not stated) has an IC50 of 47600 nM.
For COc1ccc2nc3cc(Cl)ccc3c(NCCCCCCNC(=O)CCCNC(=O)CNC(=O)C(N)CCCNC(=N)N)c2c1 (configuration not stated), the IC50 was 500 nM.
COc1ccc2nc3cc(Cl)ccc3c(NCCCCCCNC(=O)CCCNC(=O)CN)c2c1 was tested, and the IC50 was 620 nM.
Work on COc1ccc2nc3cc(Cl)ccc3c(NCCCCCCNC(=O)CCCN)c2c1 yielded an IC50 of 180 nM.
For COc1ccc2nc3cc(Cl)ccc3c(NCCCCCCN)c2c1, the IC50 was 170 nM.
N=C(N)NCCCC(N)C(=O)NCC(=O)NCCCCCCCC(=O)Nc1c2ccccc2nc2ccccc12 (configuration not stated) gave an IC50 of 28700 nM.
With COc1ccc2nc3cc(Cl)ccc3c(NCCCCCCNC(=O)CCN)c2c1 the IC50 was 1260 nM.
